Experimental data published in ChEMBL document CHEMBL1131436, “Repaglinide and related hypoglycemic benzoic acid derivatives” (1998).

Tests used:
Rattus norvegicus [1] = experiment: Maximum % decrease of blood glucose (deltaBG) was observed within 4 hour after administration orally at 1 mg/kg dose to fasted adult female rats versus a control group; type: functional; details: route oral
Summary of the method: (§1)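 Female Wistar rats (Chbb THOM, SPF, 200-220 g), fasted 24 h, dosed orally by gavage as suspension in 1.5% Tylose methylcellulose (10 mL/kg). Whole blood from retrobulbar plexus under light halothane, deproteinized with 0.33 M HClO4; glucose by hexokinase/G6PDH, hourly up to 4 h. % decrease vs control group (N = 7), Student's t-test, P ≤ 0.05.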

Rattus norvegicus [2] = experiment: Maximum % decrease of blood glucose (deltaBG) was observed within 4 hour after administration orally at 10 mg/kg dose to fasted adult female rats versus a control group; type: functional; details: route oral; summary of the method: as §1
Rattus norvegicus [3] = experiment: Half-maximal effective dose was measured on rat blood glucose after administrating at 4 hr; type: functional
Summary of the method: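 Adult fasted female Wistar rats (Chbb THOM, SPF, 200-220 g), food withdrawn 24 h; oral gavage of suspension in 1.5% Tylose (methylcellulose), 10 mL/kg. Retrobulbar blood under light halothane; glucose by hexokinase/G6PDH after HClO4 deproteinization, hourly to 4 h. ED50 from fit of glucose vs dose, y = b + [a × k/(k + x^nH)], Hill coefficient nH.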

Rattus norvegicus [4] = experiment: Maximum % decrease of blood glucose (deltaBG) was observed within 4 hour after administration orally at 0.5 mg/kg dose to fasted adult female rats versus a control group; type: functional; details: route oral; summary of the method: as §1
Rattus norvegicus [5] = experiment: Maximum % decrease of blood glucose (deltaBG) was observed within 4 hour after administration orally at 0.1 mg/kg dose to fasted adult female rats versus a control group; type: functional; details: route oral; summary of the method: as §1
Rattus norvegicus [6] = experiment: Maximum % decrease of blood glucose (deltaBG) was observed within 4 hour after administration orally at 5 mg/kg dose to fasted adult female rats versus a control group; type: functional; details: route oral; summary of the method: as §1
Rattus norvegicus [7] = experiment: Maximum % decrease of blood glucose (deltaBG) was observed within 4 hour after administration orally at 1 mg/kg dose to fasted adult female rats versus a control group; NS =' not significant'; type: functional, organism-based; set-up: dose 1 mg/kg; summary of the method: as §1
Rattus norvegicus [8] = experiment: Maximum % decrease of blood glucose (deltaBG) was observed within 4 hour after administration orally at 25 mg/kg dose to fasted adult female rats versus a control group; type: functional; details: route oral; summary of the method: as §1
Rattus norvegicus [9] = experiment: Maximum % decrease of blood glucose (deltaBG) was observed within 4 hour after administration orally at 25 mg/kg dose to fasted adult female rats versus a control group; NS =' not significant'; type: functional, organism-based; set-up: dose 25 mg/kg; summary of the method: as §1
[10] = Rattus norvegicus, Blood, 4 h, read-out: ED50

O=C(O)c1ccc(CCNC(=O)c2ccccc2N2CCCCCCCC2)cc1
Delta BG (Rattus norvegicus [1]): -9%

CC1CC(C)CN(c2ccc(Cl)cc2C(C)NC(=O)Cc2ccc(C(=O)O)cc2)C1 (stereo unspecified)
Delta BG (Rattus norvegicus [2]): -20%

CC1CC(C)CN(c2ccc(Cl)cc2C(=O)NCCc2ccc(C(=O)O)cc2)C1 (stereo in doubt; 5h)
Delta BG (Rattus norvegicus [1]; 1 mg/kg): -44% | ED50 (Rattus norvegicus [3]; [10]): 0.33 mg/kg | Delta BG (Rattus norvegicus [4]): -29%

CC(NC(=O)Cc1ccc(C(=O)O)cc1)c1ccccc1N1CCCCC1 (stereo unspecified)
Delta BG (Rattus norvegicus [1]): -41% | Delta BG (Rattus norvegicus [5]): -13% | ED50 (Rattus norvegicus [3]): 0.3 mg/kg | ED50 (Rattus norvegicus [3]; [10]): 0.3 mg/kg | Delta BG (Rattus norvegicus [4]): -31% | Delta BG (Rattus norvegicus [6]): -49%

CCCC(NC(=O)Cc1ccc(C(=O)O)cc1)c1ccccc1-c1ccccc1 (stereo unspecified)
Delta BG (Rattus norvegicus [2]): -21%

CCCC(CC(=O)Cc1ccc(C(=O)O)cc1)c1ccccc1N1CCCCC1 (stereo unspecified)
Delta BG (Rattus norvegicus [2]): -11%

CC(NC(=O)Cc1ccc(C(=O)O)cc1)c1ccccc1N1CCCCC1C (stereo unspecified)
Delta BG (Rattus norvegicus [1]): -13% | Delta BG (Rattus norvegicus [2]): -43%

O=C(Cc1ccc(C(=O)O)cc1)NCc1cc(Cl)ccc1N1CCCCC1
Delta BG (Rattus norvegicus [2]): -37%

CC(NC(=O)Cc1ccc(C(=O)O)cc1)c1ccccc1N1CCCCCC1 (stereo unspecified)
Delta BG (Rattus norvegicus [6]): -29%

C=C(C)CC(NC(=O)Cc1ccc(C(=O)O)c(OCC)c1)c1ccccc1N1CCCCC1 (stereo unspecified)
Delta BG (Rattus norvegicus [5]): -31%

CCOc1cc(CC(=O)NC(CC2CCCCCC2)c2ccccc2N2CCCCC2)ccc1C(=O)O (stereo unspecified)
Delta BG (Rattus norvegicus [4]): -19%

CC1CCCN(c2ccc(Cl)cc2C(C)NC(=O)Cc2ccc(C(=O)O)cc2)C1 (stereo unspecified)
Delta BG (Rattus norvegicus [2]): -34%

O=C(O)c1ccc(CCNC(=O)c2cc(Cl)ccc2N2CCCCC2)cc1
Delta BG (Rattus norvegicus [6]): -37% | Delta BG (Rattus norvegicus [7]): Not significant

C=C(C)C[C@H](NC(=O)Cc1ccc(C(=O)O)c(OCC)c1)c1ccccc1N1CCCCC1
Delta BG (Rattus norvegicus [5]): -43%

CCC(NC(=O)Cc1ccc(C(=O)O)cc1)c1ccccc1N1CCCCC1 (stereo unspecified)
Delta BG (Rattus norvegicus [4]): -28%

O=C(O)c1ccc(CCNC(=O)c2cc(Cl)ccc2N2CCCCCCCCCC2)cc1
Delta BG (Rattus norvegicus [7]): Not significant

CCCCCC(NC(=O)Cc1ccc(C(=O)O)c(OCC)c1)c1ccccc1N1CCCCC1 (stereo unspecified)
Delta BG (Rattus norvegicus [5]): -13% | Delta BG (Rattus norvegicus [4]): -42%

CCOc1cc(CCNC(=O)c2cc(Cl)ccc2N2CCCCCCCC2)ccc1C(=O)O
Delta BG (Rattus norvegicus [1]): -16%

O=C(O)c1ccc(CCNC(=O)c2cc(Cl)ccc2N2CCCCCCCCC2)cc1
Delta BG (Rattus norvegicus [1]): -29%

CC(NC(=O)Cc1ccc(C(=O)O)cc1)c1cc(Cl)ccc1N1CCCC1 (stereo unspecified)
Delta BG (Rattus norvegicus [2]): -26%

CCN(CC)c1ccc(Cl)cc1C(=O)NCCc1ccc(C(=O)O)cc1
Delta BG (Rattus norvegicus [8]): -35%

O=C(Cc1ccc(C(=O)O)cc1)NC(CCc1ccccc1)c1ccccc1N1CCCCC1 (stereo unspecified)
Delta BG (Rattus norvegicus [2]): -38%

CCOc1cc(CC(=O)N[C@H](CC(C)C)c2ccccc2N2CCCCC2)ccc1C(=O)O
Delta BG (Rattus norvegicus [7]): Not significant

CN(C)c1ccc(Cl)cc1C(=O)NCCc1ccc(C(=O)O)cc1
Delta BG (Rattus norvegicus [8]): -28%

CC1CCCN(c2ccc(Cl)cc2C(=O)NCCc2ccc(C(=O)O)cc2)C1 (stereo unspecified)
Delta BG (Rattus norvegicus [1]): -22%

O=C(O)c1ccc(CCNC(=O)c2cc(Cl)ccc2N2CCCCCC2)cc1
Delta BG (Rattus norvegicus [1]): -16%

CCCC(NC(=O)Cc1ccc(C(=O)O)c(O)c1)c1ccccc1N1CCCCC1 (stereo unspecified)
Delta BG (Rattus norvegicus [2]): -47% | Delta BG (Rattus norvegicus [7]): Not significant

COc1ccc(Cl)cc1C(=O)NCCc1ccc(C(=O)O)cc1 [MEGLITINIDE]
Delta BG (Rattus norvegicus [1]): -9% | ED50 (Rattus norvegicus [3]; [10]): 9.4 mg/kg | Delta BG (Rattus norvegicus [2]): -22%

CCCCC(NC(=O)Cc1ccc(C(=O)O)cc1)c1ccccc1N1CCCCC1 (stereo unspecified)
Delta BG (Rattus norvegicus [4]): -32%

COc1ccc(Cl)cc1C(C)NC(=O)Cc1ccc(C(=O)O)cc1 (stereo unspecified)
Delta BG (Rattus norvegicus [2]): -14%

CCCCCC(NC(=O)Cc1ccc(C(=O)O)cc1)c1ccccc1N1CCCCC1 (stereo unspecified)
Delta BG (Rattus norvegicus [1]): -29%

CC(NS(=O)(=O)Cc1ccc(C(=O)O)cc1)c1ccccc1N1CCCCC1 (stereo unspecified)
Delta BG (Rattus norvegicus [9]): Not significant

CC(NC(=O)Cc1ccc(C(=O)O)cc1)c1ccccc1N(C)C (stereo unspecified)
Delta BG (Rattus norvegicus [2]): -20%

CC(NC(=O)Cc1ccc(C(=O)O)cc1)c1cc(Cl)ccc1N1CCCCCCCC1 (stereo unspecified)
Delta BG (Rattus norvegicus [9]): Not significant

CCOc1cc(CC(=O)NC(Cc2ccccc2)c2ccccc2N2CCCCC2)ccc1C(=O)O (stereo unspecified)
Delta BG (Rattus norvegicus [2]): -38%

CCC[C@@H](NC(=O)Cc1ccc(C(=O)O)cc1)c1ccccc1N1CCCCC1
Delta BG (Rattus norvegicus [1]): -19%

CC(NC(=O)Cc1ccc(S(=O)(=O)NC(=O)NC2CCCCC2)cc1)c1ccccc1N1CCCCC1 (stereo unspecified)
Delta BG (Rattus norvegicus [6]): -42% | Delta BG (Rattus norvegicus [7]): Not significant

CCOc1cc(CC(=O)NC(c2ccccc2)c2ccccc2N2CCCCC2)ccc1C(=O)O (stereo unspecified)
Delta BG (Rattus norvegicus [5]): -22% | Delta BG (Rattus norvegicus [4]): -40%

CC1CCCN(c2ccccc2C(C)NC(=O)Cc2ccc(C(=O)O)cc2)C1 (stereo unspecified)
Delta BG (Rattus norvegicus [1]): -27% | Delta BG (Rattus norvegicus [2]): -42%

CC(C(=O)NCc1ccc(C(=O)O)cc1)c1ccccc1N1CCCCC1 (stereo unspecified)
Delta BG (Rattus norvegicus [6]): -32%
